Source: ChEMBL document CHEMBL4622950, “The synthesis and antituberculosis activity of 5-alkynyl uracil derivatives” (Bioorg Med Chem Lett, 2020)
Values after ≈ are worked out from the molar mass of the structure shown.

Legend:
[1] = Cytotoxicity against human MRC5 cells assessed as reduction in cell viability by MTT assay; assay type: cell-based
Procedure, shortened: (§1)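 Viability read by the standard formazan (MTT) method. CC50 is the concentration giving a 50% decrease in cell viability, reported in µM as CC50±SD.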

[2] = test system: Mycobacterium tuberculosis; assay: Antitubercular activity against Mycobacterium tuberculosis H37Ra assessed as bacterial growth inhibition by MABA; assay type: functional
Procedure, shortened: (§2)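 Whole-cell growth inhibition of Mycobacterium bovis and M. tuberculosis H37Ra, read quantitatively by Microplate Alamar Blue Assay (alamar blue reagent). Compounds were tested across 1 to 100 µg/ml. Activity was expressed as MIC50 (µg/ml) from this concentration series.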

[3] = test system: Mycobacterium tuberculosis; assay: Antitubercular activity against Mycobacterium tuberculosis H37Ra assessed as bacterial growth inhibition at 50 to 100 ug/ml by MABA relative to control; assay type: functional
[4] = Cytotoxicity against African green monkey Vero cells assessed as reduction in cell viability by MTT assay; assay type: cell-based; conditions: chlorocebus sabaeus; procedure, shortened: as §1
[5] = Cytotoxicity against human A549 cells assessed as reduction in cell viability by MTT assay; assay type: cell-based; procedure, shortened: as §1
[6] = test system: Mycobacterium tuberculosis; assay: Antitubercular activity against Mycobacterium tuberculosis H37Ra assessed as bacterial growth inhibition at 1 to 5 ug/ml by MABA relative to control; assay type: functional
[7] = test system: Mycobacterium tuberculosis; assay: Antitubercular activity against Mycobacterium tuberculosis H37Ra assessed as bacterial growth inhibition at 100 ug/ml by MABA relative to control; assay type: functional; conditions: read-out: GI
[8] = test system: Mycobacterium tuberculosis; assay: Antitubercular activity against Mycobacterium tuberculosis H37Ra assessed as bacterial growth inhibition by MABA relative to control; assay type: functional; procedure, shortened: as §2
[9] = test system: Mycobacterium tuberculosis; assay: Antitubercular activity against Mycobacterium tuberculosis H37Ra assessed as bacterial growth inhibition at 10 ug/ml by MABA relative to control; assay type: functional; conditions: read-out: GI
[10] = test system: Mycobacterium tuberculosis; assay: Antitubercular activity against Mycobacterium tuberculosis H37Ra assessed as bacterial growth inhibition at 50 ug/ml by MABA relative to control; assay type: functional; conditions: read-out: GI
[11] = test system: Mycobacterium tuberculosis; assay: Antitubercular activity against Mycobacterium tuberculosis H37Ra assessed as bacterial growth inhibition at 25 ug/ml by MABA relative to control; assay type: functional; conditions: read-out: GI
[12] = test system: Mycobacterium tuberculosis; assay: Antitubercular activity against Mycobacterium tuberculosis H37Ra assessed as bacterial growth inhibition at 5 ug/ml by MABA relative to control; assay type: functional; conditions: read-out: GI
[13] = test system: Mycobacterium tuberculosis; assay: Antitubercular activity against Mycobacterium tuberculosis H37Ra assessed as bacterial growth inhibition at 1 ug/ml by MABA relative to control; assay type: functional; conditions: read-out: GI

Row | Structure (SMILES) | CC50 [1] [µM] | MIC50 [2] [µg/mL] | growth inhibition (GI) [3] [%] | CC50 [4] [µM] | CC50 [5] [µM] | growth inhibition (GI) [6] [%] | inhibition of growth at 100 µg/mL [7] [%] | growth inhibition (GI) [8] [%] | inhibition of growth at 10 µg/mL [9] [%] | inhibition of growth at 50 µg/mL [10] [%] | inhibition of growth at 25 µg/mL [11] [%] | inhibition of growth at 5 µg/mL [12] [%] | inhibition of growth at 1 µg/mL [13] [%]
1 | O=c1[nH]cc(C#Cc2ccccc2)c(=O)[nH]1 | 75.1 | 18.2 (≈ 85.8 µM) | 90 | 254 | 248 |  |  |  |  |  |  |  | 
2 | O=c1[nH]cc(C#CC2CCCCC2)c(=O)[nH]1 | 62.8 | 2.8 (≈ 12.8 µM) |  | 247 | 245 | 50 | 90 |  |  |  |  |  | 
3 | CCCCCCC#Cc1c[nH]c(=O)[nH]c1=O | 94.9 |  |  | 250 | 249 |  |  | 0 |  |  |  |  | 
4 | O=c1[nH]c(=O)n([C@@H]2O[C@H](CO)[C@@H](O)[C@H]2O)cc1C#CC1CC1 | 24.2 |  |  | 133 | 115 | 50 | 90 |  | 70 |  |  |  | 
5 | CCCCCCC#Cc1cn([C@@H]2O[C@H](CO)[C@@H](O)[C@H]2O)c(=O)[nH]c1=O | 15.7 | < 50 |  | 111 | 87.2 |  | 90 |  | 0 |  |  |  | 
6 | CC#Cc1c[nH]c(=O)[nH]c1=O | 117 |  |  | 262 | 256 |  |  | 0 |  |  |  |  | 
7 | CCC#Cc1c[nH]c(=O)[nH]c1=O | 120 |  |  | 263 | 253 |  |  | 0 |  |  |  |  | 
8 | O=c1[nH]c(=O)n([C@@H]2O[C@H](CO)[C@@H](O)[C@H]2O)cc1C#CC(O)c1ccccc1 (stereo not given in full) | 0.9 | 1.1 (≈ 2.94 µM) |  | 65.4 | 34.2 | 100 |  |  |  |  |  |  | 
9 | CCCCC#Cc1c[nH]c(=O)[nH]c1=O | 113 |  |  | 253 | 250 |  |  | 0 |  |  |  |  | 
10 | O=c1[nH]cc(C#CC2CC2)c(=O)[nH]1 | 101 | 5.2 (≈ 29.5 µM) |  | 252 | 251 |  | 90 |  |  | 70 |  |  | 
11 | O=c1[nH]c(=O)n([C@@H]2O[C@H](CO)[C@@H](O)[C@H]2O)cc1C#Cc1ccccc1 | 1.2 | 3.2 (≈ 9.29 µM) | 90 | 78.4 | 42.5 | 50 |  |  | 70 |  |  |  | 
12 | CCCCC#Cc1cn([C@@H]2O[C@H](CO)[C@@H](O)[C@H]2O)c(=O)[nH]c1=O | 11.6 | 50 (≈ 154 µM) |  | 103 | 83.2 |  | 90 |  | 10 | 50 |  |  | 
13 | C[Si](C)(C)C#Cc1c[nH]c(=O)[nH]c1=O | 124 | 100 (≈ 480 µM) |  | 270 | 268 |  | 50 |  |  |  |  |  | 
14 | O=c1[nH]cc(C#CC(O)c2ccccc2)c(=O)[nH]1 (stereo not given) | 38.4 | 2.9 (≈ 12 µM) | 90 | 242 | 237 | 50 |  |  | 75 |  |  |  | 
15 | O=c1[nH]c(=O)n([C@@H]2O[C@H](CO)[C@@H](O)[C@H]2O)cc1C#CC1CCCCC1 | 36.8 | 18.9 (≈ 53.9 µM) |  | 148 | 127 | 10 |  |  |  | 70 | 55 |  | 
16 | N[C@@H]1CONC1=O [CYCLOSERINE] |  | 5.2 (≈ 50.9 µM) |  |  |  |  |  |  | 67 |  |  | 50 | 
17 | NNC(=O)c1ccncc1 [ISONIAZID] |  | 0.8 (≈ 5.83 µM) |  |  |  |  |  |  |  |  |  |  | 100
18 | CO[C@H]1/C=C/O[C@@]2(C)Oc3c(C)c(O)c4c(O)c(c(/C=N/N5CCN(C)CC5)c(O)c4c3C2=O)NC(=O)/C(C)=C\C=C\[C@H](C)[C@H](O)[C@@H](C)[C@@H](O)[C@@H](C)[C@H](OC(C)=O)[C@@H]1C [RIFAMPIN] |  | 0.7 (≈ 0.851 µM) |  |  |  |  |  |  |  |  |  |  | 100
